Laboratory results published in ChEMBL document CHEMBL3593234, “Lanostane Triterpenes from the Tibetan Medicinal Mushroom Ganoderma leucocontextum and Their Inhibitory Effects on HMG-CoA Reductase and α-Glucosidase” (J Nat Prod, 2015).
pIC50: −log10 of the molar value.

Experiments:
[1] = target: Sucrase-isomaltase, intestinal (Rattus norvegicus, UniProt P23739); assay: Inhibition of sucrase in rat intestinal mucosa pre-incubated for 40 mins using sucrose substrate; type: tissue-based
In short: (§1)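 Rat intestinal mucosa powder (1.0 g) was suspended in 3 mL 0.9% saline and sonicated at 4 °C (12 × 30 s), then spun at 10000g, 4 °C, 30 min; the supernatant served as enzyme. Compound in DMSO was mixed with substrate (maltose, sucrose or p-nitrophenyl-α-D-glucopyranoside) in 0.1 M phosphate buffer pH 6.9 and preincubated 40 min. Glucose was read by GOD kit at 550 nm, with blank-corrected percent inhibition.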

PC-3 = assay: Cytotoxicity against human PC3 cells by MTT method; type: functional, cell-based
[2] = Inhibition of Baker's yeast alpha-glucosidase; parameters: species or system Saccharomyces cerevisiae
In short: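 Baker's yeast α-glucosidase assay read by absorbance at 405 nm. Control wells got phosphate buffer instead of compound, and blanks got buffer instead of enzyme. Percent inhibition was calculated from blank-corrected OD of test versus control wells.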

[3] = target: T1, 3-hydroxy-3-methylglutaryl-coenzyme A reductase (Sus scrofa, UniProt Q1W675); assay: Inhibition of pig liver microsomes HMG-CoA reductase incubated for 5 mins in using HMG-CoA and NADPH by colorimetric method
T1 sequence (Q1W675 whole entry): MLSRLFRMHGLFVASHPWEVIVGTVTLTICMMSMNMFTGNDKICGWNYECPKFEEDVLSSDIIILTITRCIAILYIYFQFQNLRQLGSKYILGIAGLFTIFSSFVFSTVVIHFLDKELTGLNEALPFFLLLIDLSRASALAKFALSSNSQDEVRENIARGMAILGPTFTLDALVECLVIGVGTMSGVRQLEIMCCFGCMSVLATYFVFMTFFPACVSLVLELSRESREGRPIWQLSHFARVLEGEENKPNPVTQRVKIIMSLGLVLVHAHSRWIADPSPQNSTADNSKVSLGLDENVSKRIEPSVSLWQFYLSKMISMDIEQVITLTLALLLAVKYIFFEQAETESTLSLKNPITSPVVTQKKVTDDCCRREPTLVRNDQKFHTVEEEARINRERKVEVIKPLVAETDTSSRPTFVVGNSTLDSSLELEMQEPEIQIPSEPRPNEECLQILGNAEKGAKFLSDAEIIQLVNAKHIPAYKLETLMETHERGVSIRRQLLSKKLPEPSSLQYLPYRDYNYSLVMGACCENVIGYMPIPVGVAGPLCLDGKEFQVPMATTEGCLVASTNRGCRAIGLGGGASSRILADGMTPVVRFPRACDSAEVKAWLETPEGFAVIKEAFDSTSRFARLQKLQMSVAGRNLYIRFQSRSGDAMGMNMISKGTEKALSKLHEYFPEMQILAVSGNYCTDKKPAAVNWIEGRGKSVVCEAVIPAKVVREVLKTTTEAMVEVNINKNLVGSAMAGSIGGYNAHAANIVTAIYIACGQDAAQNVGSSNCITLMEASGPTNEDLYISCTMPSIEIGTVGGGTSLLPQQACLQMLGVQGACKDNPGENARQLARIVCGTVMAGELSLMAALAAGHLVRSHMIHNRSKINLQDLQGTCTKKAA
In short: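 Pig liver microsomal HMG-CoA reductase at about 4 U/mL final, with compound at 2.5–80 μM final and 200 μM HMG-CoA. Buffer was 0.1 mol/L potassium phosphate pH 7.0 with EDTA, dithiothreitol and BSA. After 5 min at 37 °C, 100 μM NADPH was added for 15 min at 37 °C. Absorbance was read at 340 nm, with percent inhibition from blank-corrected OD.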

K562 = assay: Cytotoxicity against human K562 cells by MTT method; type: functional, cell-based
[4] = Inhibition of alpha-glucosidase in rat intestinal mucosa pre-incubated for 40 mins using p-nitrophenyl-alpha-D-glucopyranoside substrate; type: tissue-based; in short: as §1

Sequence of Sucrase-isomaltase, intestinal (P23739 1-1013 limits assumed): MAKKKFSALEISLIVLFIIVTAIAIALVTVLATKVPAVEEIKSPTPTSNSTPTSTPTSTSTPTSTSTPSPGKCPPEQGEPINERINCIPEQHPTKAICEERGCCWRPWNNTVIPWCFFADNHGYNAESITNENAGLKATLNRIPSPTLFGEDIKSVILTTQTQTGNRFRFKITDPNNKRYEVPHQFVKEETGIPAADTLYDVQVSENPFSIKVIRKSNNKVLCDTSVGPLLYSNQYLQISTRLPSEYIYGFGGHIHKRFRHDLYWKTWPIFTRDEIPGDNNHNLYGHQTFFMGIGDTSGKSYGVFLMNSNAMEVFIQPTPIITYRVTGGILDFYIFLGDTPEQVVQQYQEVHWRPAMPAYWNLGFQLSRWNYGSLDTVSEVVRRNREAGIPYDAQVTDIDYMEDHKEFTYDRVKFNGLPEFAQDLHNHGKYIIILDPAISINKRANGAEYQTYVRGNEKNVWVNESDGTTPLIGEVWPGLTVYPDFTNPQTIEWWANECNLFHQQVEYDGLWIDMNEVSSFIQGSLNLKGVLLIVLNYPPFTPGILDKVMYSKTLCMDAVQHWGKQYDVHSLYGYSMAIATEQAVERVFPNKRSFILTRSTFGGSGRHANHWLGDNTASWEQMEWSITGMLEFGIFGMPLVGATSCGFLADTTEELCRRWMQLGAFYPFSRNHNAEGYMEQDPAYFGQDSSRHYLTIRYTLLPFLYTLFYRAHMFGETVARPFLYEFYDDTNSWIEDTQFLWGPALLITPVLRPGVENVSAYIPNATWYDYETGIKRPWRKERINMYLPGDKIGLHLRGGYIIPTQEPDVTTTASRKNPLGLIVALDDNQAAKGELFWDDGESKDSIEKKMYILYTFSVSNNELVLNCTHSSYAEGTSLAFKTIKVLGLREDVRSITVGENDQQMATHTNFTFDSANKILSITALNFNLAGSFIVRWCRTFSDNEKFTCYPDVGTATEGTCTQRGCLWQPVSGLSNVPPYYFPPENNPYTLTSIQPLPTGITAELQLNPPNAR
Sequence of Sucrase-isomaltase, intestinal (P23739 1014-1841 limits assumed): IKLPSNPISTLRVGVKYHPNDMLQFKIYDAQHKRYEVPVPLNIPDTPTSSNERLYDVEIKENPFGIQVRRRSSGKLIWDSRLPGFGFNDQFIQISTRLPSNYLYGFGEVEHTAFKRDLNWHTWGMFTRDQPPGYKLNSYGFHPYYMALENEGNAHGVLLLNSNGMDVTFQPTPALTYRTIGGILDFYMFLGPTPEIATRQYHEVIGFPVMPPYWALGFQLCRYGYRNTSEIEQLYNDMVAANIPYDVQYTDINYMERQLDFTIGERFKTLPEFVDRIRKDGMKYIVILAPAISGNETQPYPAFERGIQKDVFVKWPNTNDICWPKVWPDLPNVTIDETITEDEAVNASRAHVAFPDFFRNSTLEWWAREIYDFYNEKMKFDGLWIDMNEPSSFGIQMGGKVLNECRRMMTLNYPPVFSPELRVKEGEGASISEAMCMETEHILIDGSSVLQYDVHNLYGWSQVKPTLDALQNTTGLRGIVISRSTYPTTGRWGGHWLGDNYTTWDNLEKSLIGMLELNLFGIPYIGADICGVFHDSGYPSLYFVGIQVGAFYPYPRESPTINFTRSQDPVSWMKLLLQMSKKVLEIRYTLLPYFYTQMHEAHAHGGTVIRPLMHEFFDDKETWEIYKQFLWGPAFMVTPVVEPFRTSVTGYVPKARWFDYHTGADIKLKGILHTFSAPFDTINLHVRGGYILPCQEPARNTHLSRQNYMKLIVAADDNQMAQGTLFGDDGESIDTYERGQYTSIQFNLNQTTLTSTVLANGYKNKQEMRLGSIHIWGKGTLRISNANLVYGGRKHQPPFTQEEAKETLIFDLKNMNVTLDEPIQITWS

Row | pIC50 [1] | pIC50 [2] | pIC50 [3] | pIC50 [4] | Structure (SMILES) | pIC50 (PC-3; Homo sapiens, PC-3) | pIC50 (K562; Homo sapiens, K562) | pIC50 (PC-3; pc-3) | pIC50 (K562; k562)
1 | 4.73 | 5.23 | < 4.00 | 5.03 | CC(C)=CCC/C(C)=C/CC/C(=C/Cc1cc(O)ccc1O)C(=O)OC[C@@](C)(O)[C@@H](O)CC[C@@H](C)[C@H]1CC[C@@]2(C)C3=C(CC[C@]12C)[C@@]1(C)CCC(=O)C(C)(C)[C@@H]1CC3=O | 4.97 | 4.97 | – | –
2 | – | < 4.30 | 4.97 | – | C/C(=C\CC[C@@H](C)[C@H]1CC(=O)[C@@]2(C)C3=C(C(=O)[C@H](O)[C@]12C)[C@@]1(C)CCC(=O)[C@@](C)(COC(=O)C[C@@](C)(O)CC(=O)O)[C@@H]1CC3=O)C(=O)O | < 3.70 | 4.65 | – | –
3 | – | < 4.30 | < 4.00 | – | C[C@H](CCC=C(CO)CO)[C@H]1CC[C@@]2(C)C3=C(C(=O)C[C@]12C)[C@@]1(C)CCC(=O)C(C)(C)[C@@H]1C[C@@H]3O | 3.88 | 4.94 | – | –
4 | – | < 4.30 | 4.01 | – | CC(=O)O[C@H]1C(=O)C2=C([C@@H](O)C[C@H]3[C@](C)(CO)C(=O)CC[C@]23C)[C@]2(C)C(=O)C[C@H]([C@H](C)CC/C=C(\C)C(=O)O)[C@@]12C | 4.05 | 3.83 | – | –
5 | – | < 4.30 | 4.69 | – | CC(=O)O[C@H]1C(=O)C2=C(C(=O)C[C@H]3[C@](C)(CO)C(=O)CC[C@]23C)[C@]2(C)C(=O)C[C@H]([C@H](C)CC/C=C(\C)C(=O)O)[C@@]12C | < 3.70 | 4.74 | – | –
6 | – | < 4.30 | 4.48 | – | C[C@H](CCC=C(CO)CO)[C@H]1CC[C@@]2(C)C3=C(C(=O)C[C@]12C)[C@@]1(C)CCC(=O)C(C)(C)[C@@H]1CC3=O | 4.62 | 3.94 | – | –
7 | – | < 4.30 | < 4.00 | – | C/C(=C/CC[C@@H](C)[C@H]1CC[C@@]2(C)C3=C(C(O)C[C@]12C)[C@@]1(C)CCC(=O)C(C)(C)[C@@H]1CC3=O)C(=O)O (stereo partly drawn) | < 3.70 | < 3.70 | – | –
8 | – | < 4.30 | 4.88 | – | C/C(=C\CC[C@@H](C)[C@H]1CC(=O)[C@@]2(C)C3=C(C(=O)C[C@]12C)[C@@]1(C)CCC(=O)[C@@](C)(COC(=O)C[C@@](C)(O)CC(=O)O)[C@@H]1CC3=O)C(=O)O | < 3.70 | 4.84 | – | –
9 | – | < 4.30 | 4.77 | – | C/C(=C\CC[C@@H](C)[C@H]1CC[C@@]2(C)C3=C(C(=O)C[C@]12C)[C@@]1(C)CCC(=O)[C@@](C)(CO)[C@@H]1C[C@@H]3O)C(=O)O | < 3.70 | 4.75 | – | –
10 | – | < 4.30 | 4.58 | – | CC(=O)O[C@H]1C(=O)C2=C([C@@H](O)C[C@H]3[C@](C)(COC(=O)C[C@@](C)(O)CC(=O)O)C(=O)CC[C@]23C)[C@]2(C)C(=O)C[C@H]([C@H](C)CC/C=C(\C)C(=O)O)[C@@]12C | 3.96 | 4.91 | – | –
11 | – | < 4.30 | 4.90 | – | C[C@H](CCC=C(CO)CO)[C@H]1CC[C@@]2(C)C3=C(CC[C@]12C)[C@@]1(C)CCC(=O)C(C)(C)[C@@H]1CC3=O | < 3.70 | 4.38 | – | –
12 | – | 4.90 | < 4.00 | – | C/C(=C\CC[C@@H](C)[C@H]1CC(=O)[C@@]2(C)C3=C(C(=O)[C@H](O)[C@]12C)[C@@]1(C)CCC(=O)[C@@](C)(CO)[C@@H]1C[C@@H]3O)C(=O)O | < 3.70 | < 3.70 | – | –
13 | – | < 4.30 | < 4.00 | – | C[C@H](CCC=C(CO)CO)[C@H]1C[C@@H](O)[C@@]2(C)C3=C(C(=O)C[C@]12C)[C@@]1(C)CCC(=O)C(C)(C)[C@@H]1CC3 | < 3.70 | < 3.70 | – | –
14 | – | < 4.30 | 4.17 | – | C/C(=C\CC[C@@H](C)[C@H]1CC[C@@]2(C)C3=C(C(=O)[C@H](O)[C@]12C)[C@@]1(C)CCC(=O)[C@@](C)(CO)[C@@H]1C[C@@H]3O)C(=O)O | < 3.70 | 4.71 | – | –
15 | – | < 4.30 | < 4.00 | – | C[C@H](CCC=C(CO)CO)[C@H]1C[C@@H](O)[C@@]2(C)C3=CC[C@H]4C(C)(C)C(=O)CC[C@]4(C)C3=CC[C@]12C | 3.99 | 4.12 | – | –
16 | – | < 4.30 | 4.58 | – | CC(=O)O[C@H]1C(=O)C2=C([C@@H](O)C[C@H]3[C@](C)(CO)C(=O)CC[C@]23C)[C@]2(C)CC[C@H]([C@H](C)CC/C=C(\C)C(=O)O)[C@@]12C | < 3.70 | < 3.70 | – | –

Second part, the compound before the results:

Row | Structure (SMILES) | pIC50 [1] | pIC50 [2] | pIC50 [3] | pIC50 [4] | pIC50 (PC-3; Homo sapiens, PC-3) | pIC50 (K562; Homo sapiens, K562) | pIC50 (PC-3; pc-3) | pIC50 (K562; k562)
17 | COc1cccc2c1C(=O)c1c(O)c3c(c(O)c1C2=O)C[C@@](O)(C(=O)CO)C[C@@H]3O[C@H]1C[C@H](N)[C@H](O)[C@H](C)O1 [DOXORUBICIN] | – | – | – | – | 5.70 | – | – | –
18 | CC(C)=CCC/C(C)=C/CC/C(=C/Cc1cc(O)ccc1O)C(=O)O[C@@H](CC[C@@H](C)[C@H]1CC[C@@]2(C)C3=CC[C@H]4C(C)(C)C(=O)CC[C@]4(C)C3=CC[C@]12C)[C@](C)(O)CO | 4.65 | 5.60 | 4.62 | 5.09 | 4.84 | 4.32 | – | –
19 | C/C(=C/CC[C@@H](C)[C@H]1CC[C@@]2(C)C3=CC[C@H]4C(C)(C)C(=O)CC[C@]4(C)C3=CC[C@]12C)C(=O)O [GANODERIC ACID S] | – | < 4.30 | 4.90 | – | 4.12 | 4.19 | – | –
20 | C[C@H](CCC=C(CO)CO)[C@H]1CC[C@@]2(C)C3=CC[C@H]4C(C)(C)C(=O)CC[C@]4(C)C3=CC[C@]12C [GANODERIOL F] | – | < 4.30 | < 4.00 | – | 4.10 | 4.26 | – | –
21 | CC(=O)O[C@H]1C(=O)[C@@]2(C)[C@H]([C@H](OC(=O)c3ccccc3)[C@]3(O)C[C@H](OC(=O)[C@H](O)[C@@H](NC(=O)c4ccccc4)c4ccccc4)C(C)=C1C3(C)C)[C@]1(OC(C)=O)CO[C@@H]1C[C@@H]2O [PACLITAXEL] | – | – | – | – | – | 6.05 | – | –
22 | CC(C)c1c(C(=O)Nc2ccccc2)c(-c2ccccc2)c(-c2ccc(F)cc2)n1CC[C@@H](O)C[C@@H](O)CC(=O)O [ATORVASTATIN] | – | – | 4.49 | – | – | – | – | –
23 | C[C@H](CC[C@H](O)[C@](C)(O)CO)[C@H]1CC[C@@]2(C)C3=CC[C@H]4C(C)(C)C(=O)CC[C@]4(C)C3=CC[C@]12C [GANODERMANONTRIOL] | – | < 4.30 | 4.77 | – | 3.98 | 4.09 | – | –
24 | C/C(=C\CC[C@@H](C)[C@H]1CC[C@@]2(C)C3=CC[C@H]4C(C)(C)[C@@H](O)CC[C@]4(C)C3=CC[C@]12C)C(=O)O [GANODERIC ACID Y] | – | < 4.30 | 5.07 | – | 3.75 | 4.76 | – | –
25 | C/C(=C/CC[C@@H](C)[C@H]1CC[C@@]2(C)C3=C(CC[C@]12C)[C@@]1(C)CCC(=O)C(C)(C)[C@@H]1CC3=O)C(=O)O (stereo in doubt; 21) [GANODERIC ACID DM] | – | – | 4.25 | – | – | – | 3.83 | 4.26
26 | C[C@H]1O[C@H](O[C@H]2[C@H](O)[C@@H](O)[C@@H](O[C@H]3[C@H](O)[C@@H](O)C(O)O[C@@H]3CO)O[C@@H]2CO)[C@H](O)[C@@H](O)[C@@H]1N[C@H]1C=C(CO)[C@@H](O)[C@H](O)[C@H]1O (stereo partly drawn) [ACARBOSE] | – | 3.56 | – | – | – | – | – | –
27 | C/C(=C/CC[C@@H](C)[C@H]1CC[C@@]2(C)C3=C(CC[C@]12C)[C@@]1(C)CCC(=O)C(C)(C)[C@@H]1CC3=O)C(=O)O (stereo in doubt; 18) [GANODERIC ACID DM] | – | < 4.30 | 5.02 | – | 4.09 | – | – | 4.73
28 | C/C(=C\CC[C@@H](C)[C@H]1CC[C@@]2(C)C3=C(CC[C@]12C)[C@@]1(C)CCC(=O)C(C)(C)[C@@H]1CC3=O)CO [GANODERONE A] | – | 4.86 | < 4.00 | – | 4.55 | 4.56 | – | –
